Experiments:
HaCaT [1] = assay: Antimitotic activity against human HaCaT cells assessed as mitotic index at 30 uM after 20 hrs; format: functional
Procedure, shortened: (§1)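 HaCaT cells grown in DMEM with 5% FCS, seeded in chamber slides at 24000 cells/0.4 ml/well. After 24 h, medium replaced with fresh medium containing the stated compound concentration, then 20 h incubation. Cells fixed in 90% acetone for 5 min at room temperature. DNA stained with DAPI (0.5 μg/ml, 1 h, RT). Metaphase-arrested cells scored by fluorescence microscopy, at least 300 cells per concentration. Mitotic index = 100% × mitotic/total cells.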

HaCaT [2] = assay: Antiproliferative activity against human HaCaT cells after 3 days by sulforhodamine B assay; format: functional, cell-based; settings: 72 h
Procedure, shortened: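 HaCaT keratinocytes kept in DMEM with 5% FCS, trypsinized and seeded at 4000 cells/0.2 mL/well in 96-well plates. Medium swapped after 24 h for fresh medium with graded compound concentrations. Proliferation read by sulforhodamine B colorimetry after 3 days. IC50 taken as the average of at least two independent measurements.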

HaCaT [3] = assay: Antimitotic activity against human HaCaT cells assessed as mitotic index at 3 uM after 20 hrs; format: functional; procedure, shortened: as §1
HaCaT [4] = assay: Antimitotic activity against human HaCaT cells assessed as mitotic index at 100 uM after 20 hrs; format: functional; procedure, shortened: as §1
HaCaT [5] = assay: Antimitotic activity against human HaCaT cells assessed as mitotic index at 20 uM after 20 hrs; format: functional; procedure, shortened: as §1
HaCaT [6] = assay: Antimitotic activity against human HaCaT cells assessed as mitotic index at 0.2 uM after 20 hrs; format: functional; procedure, shortened: as §1
HaCaT [7] = assay: Antimitotic activity against human HaCaT cells assessed as mitotic index at 10 uM after 20 hrs; format: functional; procedure, shortened: as §1
HaCaT [8] = assay: Antimitotic activity against human HaCaT cells assessed as mitotic index at 1.5 uM after 20 hrs; format: functional; procedure, shortened: as §1
HaCaT [9] = assay: Antimitotic activity against human HaCaT cells assessed as mitotic index at 1 uM after 20 hrs; format: functional; procedure, shortened: as §1
HaCaT [10] = assay: Antimitotic activity against human HaCaT cells assessed as mitotic index at 2 uM after 20 hrs; format: functional; procedure, shortened: as §1
HaCaT [11] = assay: Antimitotic activity against human HaCaT cells assessed as mitotic index at 50 uM after 20 hrs; format: functional; procedure, shortened: as §1
HaCaT [12] = assay: Antimitotic activity against human HaCaT cells assessed as mitotic index at 2.5 uM after 20 hrs; format: functional; procedure, shortened: as §1
Tubulin = Tubulin (Sus scrofa, UniProt P02554+P02550); assay: Inhibition of pig brain tubulin polymerization
Procedure, shortened: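 Pig brain tubulin purified by three warm/cold assembly cycles in 1 M monosodium glutamate pH 6.6 with 1 mM GTP. Compound (DMSO, 4% v/v final) preincubated with tubulin 15 min at 30 °C in 0.8 M glutamate pH 6.6 without GTP. Samples then chilled, given GTP, and shifted from 0 °C to 30 °C. Turbidity read at 350 nm. IC50 is 50% inhibition of polymerization extent at 20 min, by linear interpolation.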

Tubulin (Sus scrofa) = Tubulin (Sus scrofa) (UniProt P02554+P02550); assay: Binding affinity to pig brain tubulin at 10 uM after 15 mins relative to control
HaCaT [13] = assay: Antimitotic activity against human HaCaT cells assessed as mitotic index at 0.4 uM after 20 hrs; format: functional; procedure, shortened: as §1
HaCaT [14] = assay: Antimitotic activity against human HaCaT cells assessed as mitotic index at 0.5 uM after 20 hrs; format: functional; procedure, shortened: as §1

Tubulin (Sus scrofa), sequence (P02550 whole entry, looked up): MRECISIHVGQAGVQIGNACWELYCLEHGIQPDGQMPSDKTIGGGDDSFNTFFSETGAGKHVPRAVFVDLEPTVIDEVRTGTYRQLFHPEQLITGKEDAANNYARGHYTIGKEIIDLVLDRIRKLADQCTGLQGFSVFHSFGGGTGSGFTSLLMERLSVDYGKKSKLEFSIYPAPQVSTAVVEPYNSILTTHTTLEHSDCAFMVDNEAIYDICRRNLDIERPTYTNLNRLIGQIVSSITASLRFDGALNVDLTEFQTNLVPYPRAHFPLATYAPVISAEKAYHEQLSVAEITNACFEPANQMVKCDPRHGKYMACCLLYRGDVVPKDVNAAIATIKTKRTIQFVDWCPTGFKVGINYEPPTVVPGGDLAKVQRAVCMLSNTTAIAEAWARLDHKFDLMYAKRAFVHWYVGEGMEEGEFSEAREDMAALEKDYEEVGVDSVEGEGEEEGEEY
Tubulin (Sus scrofa), sequence (P02554 whole entry, looked up): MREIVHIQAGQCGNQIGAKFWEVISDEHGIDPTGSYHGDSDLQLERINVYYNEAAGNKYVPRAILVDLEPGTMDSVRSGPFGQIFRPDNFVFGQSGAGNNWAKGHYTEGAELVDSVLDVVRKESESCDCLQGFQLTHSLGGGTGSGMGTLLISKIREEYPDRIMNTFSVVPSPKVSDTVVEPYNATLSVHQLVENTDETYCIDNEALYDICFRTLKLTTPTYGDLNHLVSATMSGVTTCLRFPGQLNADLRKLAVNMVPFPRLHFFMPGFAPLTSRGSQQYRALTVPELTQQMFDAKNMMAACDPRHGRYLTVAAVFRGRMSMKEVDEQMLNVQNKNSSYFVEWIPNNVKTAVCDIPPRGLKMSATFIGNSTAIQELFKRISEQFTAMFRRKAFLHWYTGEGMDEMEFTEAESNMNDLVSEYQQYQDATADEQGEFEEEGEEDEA

COC(=O)c1cc(CCc2cc(Cl)ccc2OC)ccc1O
Activity (HaCaT [1]): 27%
IC50 (HaCaT [2]): 6900 nM

COC(=O)c1cc(CCc2cc(OC)ccc2N(C)C)ccc1O
IC50 (HaCaT [2]): 650 nM
Activity (HaCaT [3]): 42%

COC(=O)c1cc(CCc2cccc(OC)c2OC)ccc1O
Activity (HaCaT [4]): 3.7%
IC50 (HaCaT [2]): 33000 nM

COC(=O)c1cc(CCc2cc(O)ccc2OC)ccc1O
IC50 (HaCaT [2]): 8700 nM
Activity (HaCaT [5]): 57%

CCOc1ccc(OC)cc1CCc1ccc(O)c(C(=O)OC)c1
Activity (HaCaT [6]): 38%
IC50 (HaCaT [2]): 120 nM

COC(=O)c1cc(CCc2c(OC)ccc(OC)c2OC)ccc1O
IC50 (HaCaT [2]): 3500 nM
Activity (HaCaT [7]): 25%

COC(=O)c1cc(CCc2cc(OC)ccc2C(C)=O)ccc1O
Activity (HaCaT [8]): 46%
IC50 (HaCaT [2]): 41 nM

COC(=O)c1cc(CCc2cc(OC)c(C(C)(C)C)cc2C(C)=O)ccc1O
Activity (HaCaT [4]): 4.4%
IC50 (HaCaT [2]): 8200 nM

COC(=O)c1cc(CCc2cc(OC)ccc2Br)ccc1O
IC50 (HaCaT [2]): 210 nM
Activity (HaCaT [9]): 20%

COC(=O)c1cc(CCc2cc(OC)ccc2O)ccc1O
Activity (HaCaT [10]): 27%
IC50 (HaCaT [2]): 1100 nM

CCc1cccc(OC)c1CCc1ccc(O)c(C(=O)OC)c1
IC50 (HaCaT [2]): 200 nM
Activity (HaCaT [9]): 50%

COC(=O)c1cc(CCc2ccc(OC)cc2OC)ccc1O
Activity (HaCaT [4]): 7.2%
IC50 (HaCaT [2]): 19000 nM

COC(=O)c1cc(CCc2cc(O)ccc2O)ccc1O
IC50 (HaCaT [2]): 21000 nM
Activity (HaCaT [11]): 2.2%

COC(=O)c1cc(CCc2cc(OC)c(OC)c(OC)c2)ccc1O
IC50 (HaCaT [2]): 3500 nM
Activity (HaCaT [7]): 18%

COC(=O)c1cc(CCc2ccccc2OC)ccc1O
Activity (HaCaT [1]): 16%
IC50 (HaCaT [2]): 20000 nM

CCc1ccc(OC)c(CCc2ccc(O)c(C(=O)OC)c2)c1
IC50 (HaCaT [2]): 430 nM
Activity (HaCaT [9]): 44%

COC(=O)c1cc(CCc2cc(SC)ccc2OC)ccc1O
IC50 (HaCaT [2]): 860 nM
Activity (HaCaT [12]): 37%

COC(=O)c1cc(CCc2cc(OC(C)=O)ccc2OC(C)=O)ccc1O
IC50 (HaCaT [2]): 24000 nM

COC(=O)c1cc(CCc2cc(OC)ccc2OC)ccc1O
IC50 (Tubulin): 1000 nM
Activity (Tubulin (Sus scrofa)): 43%
Activity (HaCaT [6]): 36%
IC50 (HaCaT [2]): 47 nM

COC(=O)c1cc(CCc2cc(C(C)=O)ccc2OC)ccc1O
Activity (HaCaT [10]): 26%
IC50 (HaCaT [2]): 660 nM

COC(=O)c1cc(CCc2ccc3c(c2)OCO3)ccc1O
Activity (HaCaT [4]): 2.9%
IC50 (HaCaT [2]): 36000 nM

CCc1ccc(CC)c(CCc2ccc(O)c(C(=O)OC)c2)c1
Activity (HaCaT [10]): 30%
IC50 (HaCaT [2]): 650 nM

COC(=O)c1cc(CCc2cccc(OC)c2)ccc1O
Activity (HaCaT [4]): 36%
IC50 (HaCaT [2]): 37000 nM

COC(=O)c1cc(CCc2cc(N(C)C)ccc2OC)ccc1O
IC50 (HaCaT [2]): 920 nM
Activity (HaCaT [12]): 28%

COC(=O)c1cc(CCc2c(OC)cccc2OC)ccc1O
IC50 (HaCaT [2]): 110 nM
Activity (HaCaT [13]): 24%

CCOc1ccc(OCC)c(CCc2ccc(O)c(C(=O)OC)c2)c1
IC50 (HaCaT [2]): 380 nM
Activity (HaCaT [3]): 20%

CCc1ccc(OC)cc1CCc1ccc(O)c(C(=O)OC)c1
IC50 (HaCaT [2]): 130 nM
Activity (HaCaT [13]): 47%

CCOc1ccc(OC)c(CCc2ccc(O)c(C(=O)OC)c2)c1
Activity (HaCaT [14]): 31%
IC50 (HaCaT [2]): 540 nM
